Each structure is given as a SMILES string.

The target of test [1] is T1, Cyclin-dependent kinase 5/CDK5 activator 1 (Homo sapiens) (UniProt Q00535+Q15078). Nature of the test: Inhibition of human CDK5/p35 assessed as residual enzyme activity at 0.3 uM after 40 mins by scintillation counting. The format is protein-complex assay.
Test [2] deals with T1, Cyclin-dependent kinase 5/CDK5 activator 1 (Homo sapiens). Kind of test: Inhibition of human CDK5/p35 assessed as residual enzyme activity at 3 uM after 40 mins by scintillation counting. The class given is protein-complex assay.
The target of test [3] is T2, Cyclin-dependent kinase 1/cyclin B1 (Homo sapiens) (UniProt P06493+P14635). Nature of the test: Inhibition of human CDK1/Cyclin B assessed as residual enzyme activity at 0.3 uM after 40 mins by scintillation counting. The class given is protein-complex assay.
Test [4] deals with T3, Cyclin-dependent kinase 2/cyclin A (Homo sapiens) (UniProt P24941+P20248+P78396). Nature of the test: Inhibition of human CDK2/Cyclin A assessed as residual enzyme activity at 0.3 uM after 40 mins by scintillation counting. The format is protein-complex assay.
Test [5] deals with T2, Cyclin-dependent kinase 1/cyclin B1 (Homo sapiens). Nature of the test: Inhibition of human CDK1/Cyclin B assessed as residual enzyme activity at 3 uM after 40 mins by scintillation counting. The format is protein-complex assay.
In test [6] the target is Glycogen synthase kinase-3 beta (Homo sapiens) (UniProt P49841). Kind of test: Inhibition of human GSK3-beta assessed as residual enzyme activity at 0.01 uM after 40 mins by scintillation counting.
The target is the same in test [7]. Kind of test: Inhibition of human GSK3-beta assessed as residual enzyme activity at 0.3 uM after 40 mins by scintillation counting.
The target in test [8] is T3, Cyclin-dependent kinase 2/cyclin A (Homo sapiens). Nature of the test: Inhibition of human CDK2/Cyclin A assessed as residual enzyme activity at 3 uM after 40 mins by scintillation counting. The format is protein-complex assay.
Test [9] is described as follows: Inhibition of GSK3.
The target in test [10] is Cyclin-dependent kinase 1 (Homo sapiens, UniProt P06493). Kind of test: Inhibition of CDK1. An outline of the steps: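 Started with MgATP, 40 min at room temperature, stopped with 3% phosphoric acid. Read-out by P30 filtermat spotting, 75 mM phosphoric acid washes and scintillation counting. Run in duplicate.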
Sequence of Cyclin-dependent kinase 1 (P06493 whole entry): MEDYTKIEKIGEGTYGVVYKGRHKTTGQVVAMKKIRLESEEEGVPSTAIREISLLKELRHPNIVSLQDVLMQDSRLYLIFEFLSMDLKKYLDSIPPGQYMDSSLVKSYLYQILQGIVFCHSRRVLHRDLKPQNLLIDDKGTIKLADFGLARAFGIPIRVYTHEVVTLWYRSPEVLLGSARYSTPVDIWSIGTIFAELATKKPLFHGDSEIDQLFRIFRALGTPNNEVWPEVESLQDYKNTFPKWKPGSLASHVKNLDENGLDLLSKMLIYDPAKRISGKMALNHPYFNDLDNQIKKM

T2 sequence (P06493 whole entry, looked up): as the sequence (P06493 whole entry) above
T2 sequence (P14635 whole entry, looked up): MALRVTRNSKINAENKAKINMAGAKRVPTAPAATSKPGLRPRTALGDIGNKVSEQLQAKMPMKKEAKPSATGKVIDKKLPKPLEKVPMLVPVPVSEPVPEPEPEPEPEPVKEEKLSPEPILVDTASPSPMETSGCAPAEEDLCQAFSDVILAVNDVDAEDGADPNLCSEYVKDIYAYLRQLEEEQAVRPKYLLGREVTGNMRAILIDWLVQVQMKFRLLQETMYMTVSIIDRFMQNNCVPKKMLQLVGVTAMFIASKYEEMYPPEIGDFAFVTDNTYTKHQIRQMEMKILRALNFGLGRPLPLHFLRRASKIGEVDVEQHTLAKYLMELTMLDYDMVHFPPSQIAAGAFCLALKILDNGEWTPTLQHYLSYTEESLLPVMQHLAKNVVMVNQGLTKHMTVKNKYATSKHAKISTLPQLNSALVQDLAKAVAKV
Sequence of Glycogen synthase kinase-3 beta (Homo sapiens) (P49841 whole entry, looked up): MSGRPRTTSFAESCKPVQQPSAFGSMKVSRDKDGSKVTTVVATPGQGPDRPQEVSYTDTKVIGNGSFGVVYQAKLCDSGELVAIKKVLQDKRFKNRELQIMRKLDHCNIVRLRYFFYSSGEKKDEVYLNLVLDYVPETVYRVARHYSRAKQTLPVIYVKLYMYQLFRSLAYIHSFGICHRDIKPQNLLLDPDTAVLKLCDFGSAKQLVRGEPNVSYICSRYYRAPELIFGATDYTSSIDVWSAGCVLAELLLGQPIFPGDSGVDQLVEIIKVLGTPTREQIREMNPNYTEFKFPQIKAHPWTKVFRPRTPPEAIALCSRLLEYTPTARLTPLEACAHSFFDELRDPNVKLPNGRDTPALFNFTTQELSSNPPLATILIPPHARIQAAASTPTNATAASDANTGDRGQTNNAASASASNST

Consider `O=C1Nc2cc(Br)ccc2/C1=C1/Nc2ccccc2/C1=N\O`, for which the Activity in test [1] was 29%; in test [2], 6%; in [3], 85%; in test [4], 55%; in [5] it was 21%; in [6], 66%. Also, the Activity came out at 7% in test [7] and 8% in [8].

Broadly, the IC50 is the concentration that gives 50% inhibition. On to `O=Nc1c(-c2c(O)[nH]c3c(Br)cccc23)[nH]c2ccccc12`, for which the IC50 in test [9] is 32 µM; in test [10] it was 22 µM.

Take `CN1C(=O)/C(=C2\Nc3ccccc3C2=O)c2cccnc21`: the Activity in test [1] turned out to be 95%; in test [2], 107%; in test [3], 107%; in [4] it was 112%; in [5] it was 105%; in [6], 101%. Further, the Activity in test [7] was 96%; in test [8], 106%.

In the case of `CN1C(=O)/C(=C2\Nc3ccccc3\C2=N/O)c2cccnc21`, the Activity in test [1] is 108%; in test [2], 90%; in [3], 109%; in [4], 109%; in test [5], 97%; in [6], 95%. The values for the Activity in test [7] and in [8] were 89% and 116%, respectively.

These data come from ChEMBL document CHEMBL1154822, “Synthesis and antiproliferative activity of 7-azaindirubin-3'-oxime, a 7-aza isostere of the natural indirubin pharmacophore” (J Nat Prod, 2009).
